# Bioassay records from PubChem BioAssay.
# ARNT-TACC3 inh = disrupts binding between human ARNT and TACC3; inhibition, % at 9.99 µM; AlphaScreen His-ARNT PAS-B/GST-TACC3 binding, luminescence; TACC3 fragment carries E629A point mutation; 390,000 compounds, 0.66% hits; Q9Y6A5;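 active = mean inhibition of replicates at least 50% and at least half of replicates each reaching 50%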;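 also: 0% = complete ARNT plus TACC3 wells and 100% = ARNT alone without TACC3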
# ERp5 block = ERp5 (human) disulfide isomerase inhibition; Q15084; inhibition, % at 9.99 µM; AID 651711; 350,000 compounds, 0.05% hits; ERp5 insulin aggregation, absorbance 650 nm, 90 min;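 active = mean replicate inhibition above about 25%, with every replicate also reaching it, limit read from the data, passing the limit was not always enough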
# FN deposit inh = fibronectin deposition inhibition | AH1F fibroblasts, Alexa488-fibronectin deposition fluorescence, overnight | inhibition, % at 12.6 µM | 350,000 compounds, 0.086% hits;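 active = mean inhibition across replicates of 30% or more, regardless of how many single replicates reach that level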;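 also: positive control wells lacked labelled fibronectin entirely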
#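 test system = AH1F fibroblasts assembling fluorescent fibronectin matrix | quantity = 10000 AH1F cells per well | buffer or medium = DMEM plus 2% serum, read in PBS | doses = single dose, pinned | incubation = 1 h cell attachment, overnight exposure to compound and label | detection = fluorescence at 485 nm excitation, 525 nm emission | read-out basis = inhibition from reduced deposited-fibronectin fluorescence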
# FGF22 binding = FGF22 (human) thermal shift binding | Q9HCT0 | recombinant FGF22 thermal shift, SYPRO orange fluorescence; percent of sucrose octasulfate shift, DMSO zero | activity (Tm shift, normalised), % at 9.99 µM | 340,000 compounds, 1.5% hits;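 active = mean Tm shift, scaled 0 neutral to 100 positive control, at about 1.3% or above, every replicate too, limit read from the data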
# PDI turbidity = blocks human protein disulfide isomerase activity | inhibition, % at 10 µM | PDI insulin aggregation turbidity, A650, 90 min | AID 588391 | 350,000 compounds, 0.052% hits;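 active = mean inhibition across replicates of 30% or more, whatever share of single replicates reach that level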
# MLL AF4-AF9 inh = inhibitors of human MLL-AF4/AF9 interaction | AlphaScreen, biotin-AF4 peptide binding to FLAG-AF9 | inhibition, % at 10 µM | 350,000 compounds, 0.47% hits | AID 651704;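 active = every replicate reaching a set inhibition limit, whatever the replicate mean, cut at about 25% in these data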;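 also: 0% = plate neutral control median and 100% = total signal loss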
# Target sequence (P42568 whole entry, looked up): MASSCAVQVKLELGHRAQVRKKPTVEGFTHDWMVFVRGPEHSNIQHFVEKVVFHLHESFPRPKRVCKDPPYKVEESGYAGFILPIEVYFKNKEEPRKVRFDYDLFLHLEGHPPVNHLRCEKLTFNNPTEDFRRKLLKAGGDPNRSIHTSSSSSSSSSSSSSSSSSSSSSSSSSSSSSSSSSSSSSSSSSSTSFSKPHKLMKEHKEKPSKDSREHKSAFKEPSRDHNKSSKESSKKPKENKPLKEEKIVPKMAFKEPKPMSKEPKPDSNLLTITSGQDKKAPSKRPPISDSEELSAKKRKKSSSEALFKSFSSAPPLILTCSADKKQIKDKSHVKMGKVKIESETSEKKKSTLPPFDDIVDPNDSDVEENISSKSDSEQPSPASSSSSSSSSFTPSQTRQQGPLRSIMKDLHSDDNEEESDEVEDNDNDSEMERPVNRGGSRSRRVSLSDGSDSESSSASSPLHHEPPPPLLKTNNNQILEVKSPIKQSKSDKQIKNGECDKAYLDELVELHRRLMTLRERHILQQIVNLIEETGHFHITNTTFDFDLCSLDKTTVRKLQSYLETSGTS
# Numbers without * were called inactive; u = inconclusive; x = no result shown. The list is not random: actives were taken first. Their share in the collection is about 2.1%.
SMILES,ARNT-TACC3 inh,ERp5 block,FN deposit inh,FGF22 binding,PDI turbidity,MLL AF4-AF9 inh
NC1=NC[C@@H](Cc2ccc(O)cc2)N1CCc1cccc2ccccc12,1,2,-4,0,3,12
Cc1ccc(Sc2ccc(CN3CCCCC3)cc2[N+](=O)[O-])cc1,13,1,7,0,9,29*
CCN1CCN(c2cc(C)c3cc(NC(=S)NCc4cccs4)ccc3n2)CC1,14,9,8,1,2,30*
CN(c1cc2c(c3c1ccn3C)C1CCC2O1)C1CCCCC1 (centres undefined),x,1,8,-1,x,32*
COc1ccc(NC(=O)CN2CCCC2)cc1,0,4,0,0,2,2
Cc1ncc(CO)c(/C=N/NC(=O)c2ccccc2Br)c1O,61*,6,3,0,4,0
O=C(c1ccc2c(c1)OCO2)N1CC2(C1)[C@H](c1ccccc1)[C@@H](CO)N2C(=O)C1CCC1,x,-5,x,0,x,2
C[C@H]1CN([C@@H](C)CO)S(=O)(=O)c2ccc(-c3ccccc3)cc2O[C@@H]1CN(C)S(C)(=O)=O,13,-1,-6,-1,x,4
Cc1occc1-c1n[nH]c(=S)n1C,-6,-51,-4,43*,-5,-10
CC(C)NC(=O)N1CC(=O)N2[C@H](CO)[C@@H](c3ccc(/C=C/c4ccccc4)cc3)[C@H]2C1,x,1,6,0,x,16
O=C(NC(=S)NNC(=O)c1ccccc1O)c1cccc([N+](=O)[O-])c1,77*,-2,10,0,4,-4
O=C(Nc1cc(Br)c(O)c(Br)c1)c1cccc(NC(=O)c2ccco2)c1,8,u,2,0,2,-3
COc1ccc(CNC(=O)c2cc(C3CC3)nc3c2cnn3C(C)C)cc1,x,13,-27,0,-11,32*
Cc1noc(C)c1S(=O)(=O)N(C)C[C@H]1Oc2c(cccc2N(C)C)C(=O)N([C@@H](C)CO)C[C@@H]1C,x,15,6,0,x,-2
Cc1cc(/C=N/N2CCN(C)CC2)c(C)n1-c1ccc(Cl)cc1,13,1,-4,0,19,48*
C/C(=N\S(=O)(=O)c1ccc(C)cc1)NC(=S)Nc1ccccc1,-6,11,10,44*,-1,0
Cc1ccc2cccc(Oc3ncnc4sc(C)c(C)c34)c2n1,-2,1,10,43*,9,-8
COc1ccc(N(CC(=O)Nc2ccccc2C)S(=O)(=O)c2c(C)[nH]c(=O)[nH]c2=O)cc1,2,2,6,0,-5,-16
CN(C)C(=O)c1ccc(-c2ccc3c(c2)[C@@H]2[C@@H](CCN2C(=O)c2ccc(F)cc2)[C@H](CO)N3C)cc1,-11,5,31*,0,x,11
COc1ccc(NC(=S)N/C(=N/S(=O)(=O)c2ccc(C)cc2)c2ccccc2)cc1,3,5,-22,43*,1,-5
COc1ccc(CN(C)C[C@H]2OCCCC[C@@H](C)Oc3ccc(NS(=O)(=O)c4c(C)noc4C)cc3C(=O)N([C@@H](C)CO)C[C@H]2C)cc1,1,1,x,0,x,4
COc1cccc(NC(=O)N(C)C[C@H]2Oc3ncc(C4=CCCCC4)cc3C(=O)N([C@H](C)CO)C[C@@H]2C)c1,-1,-5,x,-1,x,0
CN(C)c1ccc(C2C3CCCc4ccccc4C3=NN2C)cc1 (centres undefined),1,1,1,0,-7,30*
CO[C@@H]1CN(C)C(=O)c2cc(NS(=O)(=O)CC(F)(F)F)ccc2OC[C@@H](C)N(C(=O)c2ccc3c(c2)OCO3)C[C@H]1C,-3,2,1,0,x,2
COC(=O)c1c(CC[C@@H](CO)NC(=O)N[C@H](Cn2cc(-c3cncn3C)nn2)C(C)C)oc(C(C)=O)c1C(=O)OC,x,-1,x,1.6*,x,0
SMILES,ARNT-TACC3 inh,ERp5 block,FN deposit inh,FGF22 binding,PDI turbidity,MLL AF4-AF9 inh
Clc1ccc(C2=NNC(=NCC3CCCO3)SC2)cc1 (centres undefined),7,-2,-7,43*,13,5
Cc1cc(NC(=O)COc2ccccc2C)no1,-14,2,-18,44*,-16,-1
COc1ccc(/C=N/Nc2cc(N(C)C)nc(N(C)C)n2)cc1,15,4,13,0,-1,28*
COCC1=C2[C@@H](CCc3ccccc3)OB(O)C[C@@H]2n2c(=O)n(-c3ccccc3)c(=O)n2C1,x,0,x,0,x,0
O=C(NCCCn1ccnc1)Nc1cccc(Cl)c1,61*,x,5,x,1,x
Cc1ccc(S(=O)(=O)N[C@H]2CC[C@H](CC(=O)NCCCN(C)C)O[C@H]2CO)cc1,-8,3,x,0,x,-12
COCC(=O)N(C)C[C@@H]1Oc2ncc(-c3ccc(C)cc3)cc2C(=O)N([C@H](C)CO)C[C@@H]1C,-16,2,8,0,x,-1
O=C(c1ccc(OC2CCN(Cc3ccccn3)CC2)cc1)N1CCCCO1,5,-2,x,43*,9,-13
CCN(CC)C(=O)[C@H]1CC(CC(=O)NCCc2ccccn2)C(=O)N2CCc3c([nH]c4ccccc34)[C@]12C (some centres undefined),0,-5,6,43*,-2,-3
C[C@H](CO)N1C[C@H](C)[C@H](CN(C)CC2CCOCC2)Oc2ncc(C3=CCCCC3)cc2C1=O,3,11,x,0,x,-2
COc1ccc(-c2ccc([C@H]3[C@@H](CO)N(C(=O)C4CCC4)[C@H]3C#N)cc2)cc1,2,-7,-18,0,x,-2
Cc1ccc(NS(=O)(=O)c2cc(C(=O)N3CCCC3)ccc2C)cc1C,x,-4,3,0,9,-3
C[C@@H]1CCCCO[C@H](CN(C)S(C)(=O)=O)[C@H](C)CN([C@@H](C)CO)C(=O)c2cc(N(C)C)ccc2O1,4,0,x,-1,x,-3
COc1ccccc1CNC(=O)C(C)Sc1ccsc1[N+](=O)[O-] (centres undefined),x,1,0,0,6,4
CNC[C@@H]1Oc2cc(-c3ccncc3)ccc2S(=O)(=O)N([C@H](C)CO)C[C@H]1C,-2,1,-11,0,x,1
Cc1cc(C)nc(N2CCCC(C(=O)NCc3ccc4c(c3)OCO4)C2)n1 (centres undefined),-2,-8,-7,43*,-3,-2
CC(=O)Nc1ccc(NC(=O)CSC2=NS(=O)(=O)c3cc(F)ccc3N2)cc1,10,-3,-2,1,-8,1
COCC#Cc1cnc2c(c1)C(=O)N([C@H](C)CO)C[C@@H](C)[C@H](CN(C)Cc1ccc(F)cc1)O2,-4,-2,-8,x,x,2
